Activity calls are given as the source filed them. The calls are words filed in the database; no cut-off is given here.

Assay [1] can be described thus: Cytotoxicity against ARN-8 cells-derived from human A375 cells pretreated for 4 hrs followed by light irradiation of 10 J/cm2 at 414 nm measured after 68 hrs by MTT assay. Type of assay: functional, cell-based. As to conditions: ARN-8 cell, light or radiation study. In outline: (§1)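 Cells grown in phenol red-free DMEM with 10 % FBS, penicillin/streptomycin, 37 °C, 5 % CO₂. Compound added 24 h after plating and incubated 4 h. Irradiated cells received 414 nm LED light at 20 mW/cm², 10 J/cm², then were incubated 20 h or 68 h more. Dark plates were run in parallel without irradiation. MTT was added for 4 h, formazan dissolved in 10 % SDS, absorbance read at 570 nm. EC50 ± SD.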
For orientation: Tetrazolium assays rely on reduction of a dye to a coloured formazan, in cell work by metabolically active cells.

Assay [2] is described as follows: Cytotoxicity against human ARN-8 cells-derived from human A375 cells under dark condition measured after 24 hrs by MTT assay. Type of assay: functional, cell-based. As to conditions: ARN-8 cell. In outline: as §1
Assay [3] in a line: Cytotoxicity against ARN-8 cells-derived from human A375 cells pretreated for 4 hrs followed by light irradiation of 10 J/cm2 at 414 nm measured after 20 hrs by MTT assay. As to conditions: ARN-8 cell, light or radiation study. The format is functional, cell-based. In outline:
as §1

Assay [4] has as its system ARN-8 cell. Put plainly: Induction of ROS production in human ARN-8 cells-derived from human A375 cells upto 4 uM pretreated for 4 hrs followed by light irradiation of 5 to 10 J/cm2 measured immediately in presence of N-acetylcysteine by CM-H2DCFA probe based analysis. The format is functional. The method in brief:
(§2)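 Cells loaded next day with 5 µM CM-H₂DCFDA for 30 min, then placed in prewarmed PBS with 5 mM glucose. Compound exposure 4 h, followed by 414 nm irradiation at 5 or 10 J/cm²; dark samples run in parallel. Fluorescence read immediately at 492/530 nm. NAC (5 mM) pretreatment for 10 min gave negative controls. RFU normalised to untreated dark control.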

Assay [5] concerns G-361. Put plainly: Cytotoxicity against human G361 cells pretreated for 4 hrs followed by light irradiation of 10 J/cm2 at 414 nm measured after 68 hrs by MTT assay. Type of assay: functional, cell-based. As to conditions: G-361, light or radiation study. In outline: as §1
Assay [6] concerns G-361. Description: Induction of apoptosis in human G361 cells assessed as decrease in Bcl-2 level upto 4 uM pretreated for 4 hrs followed by light irradiation of 10 J/cm2 at 414 nm measured after 20 hrs by Western blot analysis. The format is functional, cell-based. As to conditions: time 24.0 hrs. In outline:
(§3)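 Compound exposure 4 h, then 414 nm irradiation, then 20 h further incubation. Lysates made in RIPA buffer, separated by SDS-PAGE and blotted to nitrocellulose. Primary antibodies in TBS with 4 % BSA and 0.1 % Tween 20, incubated overnight. Peroxidase secondary antibody with chemiluminescent detection. GAPDH served as loading control.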
A general note: Immunoblotting shows a protein as a band on a membrane.

The subject of assay [7] is G-361. Put plainly: Cytotoxicity against human G361 cells pretreated for 4 hrs followed by light irradiation of 10 J/cm2 at 414 nm measured after 20 hrs by MTT assay. Type of assay: functional, cell-based. As to conditions: G-361, light or radiation study. The method in brief:
as §1

Assay [8] is described as follows: Selectivity ratio of EC50 for human G361 cells under dark condition measured after 72 hrs by MTT assay to EC50 for human G361 cells pretreated for 4 hrs followed by light irradiation of 10 J/cm2 at 414 nm measured after 68 hrs by MTT assay. The format is functional. The method in brief: (§4)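 Ratio of dark EC50 to EC50 after 414 nm irradiation (10 J/cm²). MTT read-out; compound exposure 4 h before irradiation. Each dark value is paired with the matching post-irradiation incubation (20 h or 68 h).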

The subject of assay [9] is G-361. Put plainly: Cytotoxicity against human G361 cells under dark condition measured after 72 hrs by MTT assay. The format is functional, cell-based. As to conditions: G-361, 72 h. The method in brief: as §1
The subject of assay [10] is G-361. Put plainly: Induction of ROS production in human G361 cells upto 4 uM pretreated for 4 hrs followed by light irradiation of 5 to 10 J/cm2 measured immediately in presence of N-acetylcysteine by CM-H2DCFA probe based analysis. The format is functional, cell-based. The method in brief: as §2
For assay [11], the system named is G-361. Description: Induction of apoptosis in human G361 cells assessed as decrease in Mcl-1 level upto 4 uM pretreated for 4 hrs followed by light irradiation of 10 J/cm2 at 414 nm measured after 20 hrs by Western blot analysis. As to conditions: time 24.0 hrs. The format is functional, cell-based. In outline: as §3
The test system of assay [12] is ARN-8 cell. Put plainly: Induction of ROS production in human ARN-8 cells-derived from human A375 cells upto 4 uM treated for 4 hrs under dark condition by CM-H2DCFA probe based analysis. The format is functional. In outline:
as §2

Assay [13] in a line: Induction of singlet oxygen generation in aqueous solution at 5 uM at light irradiation of 10 J/cm2. The format is functional. The method in brief:
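Water solutions of compound mixed with SOSG, DHR123 or HPF probe, each at a final 5 µM, without cells or medium. Irradiated with blue light at 10 J/cm² and fluorescence read immediately at 490/525 nm.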

Assay [14] relates to G-361. Put plainly: Induction of ROS production in human G361 cells assessed as increase in hydroxyl radical production upto 4 uM pretreated for 4 hrs followed by replacement of medium containing probe without compound for 30 mins and subsequent light irradiation of 5 to 10 J/cm2 measured immediately by DHR-123 probe based analysis. Type of assay: functional, cell-based. In outline: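 Compound exposure 4 h, then medium replaced with PBS containing 5 µM DHR123 probe for 30 min. Probe removed, cells in PBS irradiated at 5 or 10 J/cm², dark samples in parallel. Fluorescence read immediately at 490/525 nm.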

Assay [15] can be described thus: Selectivity ratio of EC50 for human G361 cells under dark condition measured after 24 hrs by MTT assay to EC50 for human G361 cells pretreated for 4 hrs followed by light irradiation of 10 J/cm2 at 414 nm measured after 20 hrs by MTT assay. The format is functional. The method in brief:
as §4

The subject of assay [16] is ARN-8 cell. Put plainly: Induction of DNA damage in human ARN-8 cells-derived from human A375 cells assessed as increase in H2AX phosphorylation at Ser139 at 0.5 to 1 uM pretreated for 4 hrs followed by light irradiation of upto 10 J/cm2 at 414 nm measured after 20 hrs by Western blot analysis. The format is functional, cell-based. As to conditions: dose 0.5-1 µM, time 24.0 hrs. The method in brief:
as §3

The test system of assay [17] is G-361. Put plainly: Induction of DNA fragmentation in human G361 cells at 0.5 uM pretreated with compound followed by light irradiation of 10 J/cm2 at 414 nm by Comet assay. The format is functional, cell-based. In outline:
(§5)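 G361 cells exposed at 0.5 µM and irradiated at indicated 414 nm doses. Cells trypsinized and embedded in 1 % LMP agarose on slides, lysed 1 h in buffer with 1 % Triton X. Cold electrophoresis solution for 40 min, then electrophoresis at 20 V, 350 mA for 20 min. Neutralised twice for 10 min, stained with SYBR Green 15 min. Percent DNA in comet head and tail scored.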

Assay [18] has as its system ARN-8 cell. Put plainly: Induction of apoptosis in human ARN-8 cells-derived from human A375 cells assessed as increase in cleaved BAX level upto 4 uM pretreated for 4 hrs followed by light irradiation of 10 J/cm2 at 414 nm measured after 20 hrs by Western blot analysis. The format is functional, cell-based. As to conditions: time 24.0 hrs. The method in brief:
as §3

Assay [19] deals with G-361. Description: Cytotoxicity against human G361 cells under dark condition measured after 24 hrs by MTT assay. The format is functional, cell-based. As to conditions: G-361, 24 h. In outline: as §1
In assay [20] the test system is G-361. Description: Induction of DNA fragmentation in human G361 cells at 0.5 uM by Comet assay. Type of assay: functional, cell-based. The method in brief:
as §5

Assay [21] has as its system ARN-8 cell. Description: Induction of cell cycle arrest in human ARN-8 cells-derived from human A375 cells assessed as cell accumulation at G2/M phase at 0.5 to 1 uM pretreated for 4 hrs followed by light irradiation of upto 10 J/cm2 at 414 nm measured after 20 hrs by flow cytometry. The format is functional, cell-based. As to conditions: dose 0.5-1 µM, time 24.0 hrs. The method in brief: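 Compound exposure 4 h (0.5 or 1 µM), then irradiation at increasing blue-light doses, then 20 h further incubation. Cells stained with propidium iodide; DNA content measured by flow cytometry with a 488 nm laser. Cell-cycle and subG1 distributions analysed.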
In general terms: Flow cytometry measures light scatter and fluorescence of single cells or particles in a stream.

In the case of `COc1ccc(/C=C/C2=Nc3ccc4ccccc4c3C2(C)C)cc1[N+](=O)[O-]`, the EC50 (usually the concentration at which the effect is half-maximal) in assay [1] stood at 200 nM; in assay [2], 9200 nM; in [3] it was 500 nM; in the assay with G-361 [5], 200 nM; in the assay with G-361 [7], 600 nM; in the assay with G-361 [9], 5600 nM. In the assay on G-361 [19], this compound gave an EC50 of 9000 nM. Further, the outcome (in the assay with ARN-8 cell [4]; with G-361 [10]; in the assay with ARN-8 cell [12]; in assay [13]; in the assay with G-361 [20]) was inactive. Further, the result in the assay with G-361 [6], with G-361 [11], in the assay on G-361 [14], in the assay on ARN-8 cell [16], in the assay on G-361 [17] and in the assay with ARN-8 cell [18] was Active. Also, in the assay with ARN-8 cell [21], the outcome was Active. The “Ratio EC50” value in assay [8] is listed as above 28; in assay [15], “>=15”.

For the origin of these results see ChEMBL document CHEMBL6071149, “Synthesis and photo-induced anticancer activity of new 2-phenylethenyl-1H-benzo[e]indole dyes” (Eur J Med Chem, 2024).
